# Laboratory results: publication PMC7271596 (Haematologica, 2019)
# B1: FLT3-L: FLT3 ligand from PeproTech (protein, UniProt P49771 27-235, looked up)
# Fms-related tyrosine kinase 3 …: TQDCSFQHSPISSDFAVKIRELSDYLLQDYPVTVASNLQDEELCGGLWRLVLAQRWMERLKTVAGSKMQGLLERVNTEIHFVTKCAFQPPPSCLRFVQTNISRLLQETSEQLVALKPWITRQNFSRCLELQCQPDSSTLPPPWSPRPLEATAPTAPQPPLLLLLLLPVGLLLLAAAWCLHWQRTRRRTPRPGEQVPPVPSPQDLLLVEH
# How the values were obtained:
# SKM1 cells [1] = assay: Cell cycle distribution 24 hours after treatment; type: cell-based, human; conditions: SKM1, 24 hours after exposure, IC10 APR with or without IC50 AZA
# [2] = system: SKM1, K562, KG1a, THP-1, and HL60 cell lines; assay: Cytotoxicity; type: cell-based, human; conditions: all of the cell lines tested (SKM1, K562, KG1a, THP-1, HL60)
# [3] = system: SKM1, K562, KG1a, THP-1, and HL60 cell lines; assay: Cell cycle distribution 24 hours after treatment, five cell lines; type: cell-based, human; conditions: IC10 APR alone, various cell lines tested
# SKM1 cells [4] = assay: Cytotoxicity; type: cell-based, human
# [5] = system: SKM1, K562, KG1a, THP-1, and HL60 cell lines; assay: Apoptosis, Annexin V-positive cells at day 3, five cell lines; type: cell-based, human; conditions: IC10 APR alone, day 3, cell lines tested
# How it was run: (§1)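 Human myeloid lines in RPMI 1640 with 10% FBS, 1% penicillin/streptomycin and 1% GlutaMAX. Log-phase cells seeded at 2x10^5/mL. Drugs added once at day 0: IC10 APR, IC50 AZA, or both at these concentrations. Annexin V-positive cells scored at day 3. Results given as means ± SD; Mann-Whitney test, two-sided.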
# [6] = system: primary cells from MDS/AML patients; assay: Clonogenic assay in semi-solid medium; type: cell-based, human; conditions: 14 days, 34 MDS/AML patient samples
# SKM1 cell line = assay: Transcriptomic analysis; type: cell-based, human; conditions: IC10 APR vs untreated SKM1 cells, GSEA
# HL60 cells = assay: Cytotoxicity; type: cell-based; conditions: Homo sapiens, HL-60, 72 h, read-out: IC50 (proliferation)
# SKM1 cells [7] = assay: Apoptosis, Annexin V-positive cells at day 3; type: cell-based, human; conditions: SKM1, day 3, IC10 APR and/or IC50 AZA
# How it was run: as §1
Molecule,cells in G0/G1 phase (SKM1 cells [1]) [%],"50% inhibitory concentrations (IC50), cell proliferation [2]",effect on cell cycle distribution [3],"IC50 fold lower for the SKM1 cell line compared to the other AML lines (SKM1 cells [4]; SKM1 vs K562, KG1a, THP-1, HL60)",induction of apoptosis [5],reduction of myeloid and erythroid colony growth [6],ROS-induced genes NES (SKM1 cell line; 18 hours),early apoptotic program NES (SKM1 cell line),p53 pathway Normalized Enrichment Score (NES) (SKM1 cell line),IC50 (HL60 cells) [µM],apoptotic cells (Annexin V-positive) (SKM1 cells [7]) [%],"IC50 (SKM1 cells [4]; Homo sapiens, SKM-1, 72 h, read-out: IC50 (proliferation)) [µM]","effect on SKM1 cell proliferation (SKM1 cells [4]; FLT3-L on its own, 0.1 to 100 ng/mL)"
"COCC1(CO)C(=O)C2CCN1CC2 (centres unmarked) [APR, PRIMA-1^Met]",62,in the micromolar range,did not affect the cell cycle distribution,at least 2 fold,did not induce apoptosis,approximately 60%,1.2,1.1,1.2,,,,
"Nc1ncn([C@@H]2O[C@H](CO)[C@@H](O)[C@H]2O)c(=O)n1 [AZA, 5-azacitidine]",,,,,,30%,,,,4.5,19,0.54,
B1,,,,,,,,,,,,,did not affect SKM1 cell proliferation
